In ChEMBL document CHEMBL1148816, “Heterotricyclic himbacine analogs as potent, orally active thrombin receptor (protease activated receptor-1) antagonists” (J Med Chem, 2007):
The source made the active and inactive calls. The rule behind the calls is not given here.

What was measured:
[1] = biological target: T1, Proteinase-activated receptor 1 (Homo sapiens, UniProt P25116); experiment: (§1) Displacement of [3H]haTRAP from PAR1 in human platelet membrane; type: cell membranes
T1 sequence (P25116 whole entry): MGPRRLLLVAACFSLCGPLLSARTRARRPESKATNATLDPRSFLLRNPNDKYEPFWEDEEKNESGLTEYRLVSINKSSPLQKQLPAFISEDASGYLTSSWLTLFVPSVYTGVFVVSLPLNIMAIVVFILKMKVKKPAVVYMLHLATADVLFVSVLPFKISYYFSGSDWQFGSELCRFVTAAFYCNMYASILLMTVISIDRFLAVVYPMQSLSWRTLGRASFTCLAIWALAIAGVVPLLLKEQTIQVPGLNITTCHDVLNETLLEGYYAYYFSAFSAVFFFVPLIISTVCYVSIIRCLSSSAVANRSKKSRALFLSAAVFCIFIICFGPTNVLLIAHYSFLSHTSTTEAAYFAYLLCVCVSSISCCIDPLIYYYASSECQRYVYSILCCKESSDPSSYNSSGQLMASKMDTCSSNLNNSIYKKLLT
How it was run: (§2)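 Membranes from human platelets as the PAR-1 source, with tritiated high-affinity thrombin receptor activating peptide ([3H]haTRAP) as radioligand; IC50 reported ± SEM, n = 2.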

[2] = AUC (0 to 6 hrs) in rat at 10 mg/kg, po; type: ADME, organism-based; set-up: time < 6 hr, dose 10 mg/kg, route oral; conditions: plasma
How it was run: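 Rats given a single 10 mg/kg oral dose in 0.4% methylcellulose; plasma levels followed for 6 h and exposure reported as AUC from 0 to 6 h in ng·hr/mL.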

Cynomolgus monkey [3] = experiment: Ex vivo inhibition of haTRAP-induced platelet aggregation in cynomolgus monkey at 3 mg/kg, po 24 hrs; type: functional; conditions: Macaca fascicularis
How it was run: (§3)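 Conscious, chaired cynomolgus monkeys dosed orally at 3 mg/kg in 20% PEG-HPBCD; blood drawn at 1 h intervals to 6 h, then at 24 h; haTRAP added ex vivo as agonist; aggregation read in a whole blood aggregometer, reported as percent reduction.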

Cynomolgus monkey [4] = experiment: Ex vivo inhibition of haTRAP-induced platelet aggregation in cynomolgus monkey at 3 mg/kg, po after 6 hrs; type: functional; conditions: Macaca fascicularis; how it was run: as §3
Cynomolgus monkey [5] = experiment: Inhibition of haTRAP-induced platelet aggregation in cynomolgus monkey at 1 mg/kg, po up to 6 hrs; type: functional, organism-based; set-up: dose 1 mg/kg; conditions: Macaca fascicularis
How it was run: (§4)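 Cynomolgus monkeys dosed orally at 1 mg/kg and kept conscious in chairs; blood sampled hourly up to 6 h and again at 24 h; haTRAP added to the samples to trigger aggregation, measured by whole blood aggregometry.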

Cynomolgus monkey [6] = experiment: Inhibition of haTRAP-induced platelet aggregation in cynomolgus monkey at 1 mg/kg, po after 24 hrs; type: functional; conditions: Macaca fascicularis; how it was run: as §4
[7] = biological target: T2, Proteinase-activated receptor 1 (Homo sapiens) (UniProt P25116); experiment: as §1; type: cell membranes; how it was run: as §2
T2 sequence (whole entry): T1 sequence (P25116 whole entry)

Mus musculus [8] = organism: Mus musculus; experiment: Effect on liver to body weight ratio in mouse; type: functional, organism-based
How it was run: (§5)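 Mouse P450 enzyme induction model run for 8 days at doses up to 100 mg/kg; end points were liver weight, liver-to-body weight ratio and spectral CYP450.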

[9] = Cmax in po dosed cynomolgus monkey; type: ADME, organism-based, Macaca fascicularis; set-up: route oral; conditions: in vivo
[10] = Bioavailability in cynomolgus monkey at 3 mg/kg, po; type: ADME, organism-based, Macaca fascicularis; conditions: in vivo
[11] = Half life in iv dosed cynomolgus monkey; type: ADME, organism-based, Macaca fascicularis; conditions: in vivo
[12] = Tmax in cynomolgus monkey; type: ADME, organism-based, Macaca fascicularis; conditions: in vivo
Mus musculus [13] = organism: Mus musculus; experiment: Effect on liver weight in mouse; type: functional, organism-based; how it was run: as §5
[14] = Bioavailability in cynomolgus monkey at 1 mg/kg, iv and 1.5 mg/kg, po; type: ADME, organism-based, Macaca fascicularis; conditions: in vivo
[15] = Tmax in cynomolgus monkey at 1 mg/kg, iv and 1.5 mg/kg, po; type: ADME, organism-based, Macaca fascicularis; conditions: in vivo
[16] = Half life in cynomolgus monkey at 1 mg/kg, iv and 1.5 mg/kg, po; type: ADME, organism-based, Macaca fascicularis; conditions: in vivo
[17] = AUC (0 to 24 hrs) in cynomolgus monkey at 1 mg/kg, iv and 1.5 mg/kg, po; type: ADME, organism-based, Macaca fascicularis; conditions: plasma
[18] = Cmax in cynomolgus monkey at 1 mg/kg, iv and 1.5 mg/kg, po; type: ADME, organism-based, Macaca fascicularis; conditions: in vivo

SMILES	IC50 [1] [nM]	AUC(0-t) at 6 h [2] [ng·h/mL]	also measured
C[C@H]1OC(=O)[C@@H]2C[C@@H]3C[S+]([O-])CC[C@H]3[C@H](/C=C/c3ccc(-c4cccc(C(F)(F)F)c4)cn3)[C@H]12 (single isomer, unassigned; isomer 2)	375	–	–
COCCOC(=O)N1CC[C@@H]2[C@H](C[C@H]3C(=O)O[C@H](C)[C@H]3[C@H]2/C=C/c2ccc(-c3cccc(F)c3)cn2)C1	16.5	88	–
CCOC(=O)N1CC[C@@H]2[C@H](C[C@H]3C(=O)O[C@H](C)[C@H]3[C@H]2/C=C/c2ccc(-c3ccccc3F)cn2)C1	8	3780	inhibition in vivo at 3 mg/kg (Cynomolgus monkey [3]): 55%; inhibition in vivo at 3 mg/kg (Cynomolgus monkey [4]): 55%
CCOC(=O)N1CCC[C@H]2[C@H](/C=C/c3ccc(-c4ccccc4F)cn3)[C@@H]3[C@@H](C)OC(=O)[C@@H]3C[C@@H]21	153	–	–
C[C@H]1OC(=O)[C@@H]2C[C@@H]3CN(C)CC[C@H]3[C@H](/C=C/c3ccc(-c4cccc(C(F)(F)F)c4)cn3)[C@H]12	762	–	–
C[C@H]1OC(=O)[C@@H]2C[C@@H]3CN(C(=O)C4CC4)CC[C@H]3[C@H](/C=C/c3ccc(-c4ccccc4F)cn3)[C@H]12	8	6010	inhibition in vivo at 3 mg/kg (Cynomolgus monkey [3]): 39%; inhibition in vivo at 3 mg/kg (Cynomolgus monkey [4]): 45%
C[C@H]1OC(=O)[C@@H]2C[C@@H]3COCC[C@H]3[C@H](/C=C/c3ccc(-c4cccc(F)c4F)cn3)[C@H]12	26	1190	–
C[C@H]1OC(=O)[C@@H]2C[C@@H]3CN(S(C)(=O)=O)CC[C@H]3[C@H](/C=C/c3ccc(-c4cccc(F)c4)cn3)[C@H]12	15	5350	inhibition in vivo at 3 mg/kg (Cynomolgus monkey [3]): 50%; inhibition in vivo at 3 mg/kg (Cynomolgus monkey [4]): 54%
C[C@H]1OC(=O)[C@@H]2C[C@@H]3COCC[C@H]3[C@H](/C=C/c3ccc(-c4cccc(F)c4)cn3)[C@H]12	26	850	Activity (Cynomolgus monkey [5]): Active; inhibition in vivo at 1 mg/kg (Cynomolgus monkey [6]): 80%
C[C@H]1OC(=O)[C@@H]2C[C@@H]3CN(C(N)=O)CC[C@H]3[C@H](/C=C/c3ccc(-c4cccc(F)c4)cn3)[C@H]12	1100	–	–
CCOC(=O)N1CCC[C@H]2[C@H](/C=C/c3ccc(-c4cccnc4)cn3)[C@@H]3[C@@H](C)OC(=O)[C@@H]3C[C@@H]21	–	–	Activity [7]: inactive
C[C@H]1OC(=O)[C@@H]2C[C@@H]3COCC[C@H]3[C@H](/C=C/c3ccc(-c4cccc(C(F)(F)F)c4)cn3)[C@H]12	17	545	–
C[C@H]1OC(=O)[C@@H]2C[C@@H]3C[S+]([O-])CC[C@H]3[C@H](/C=C/c3ccc(-c4cccc(C(F)(F)F)c4)cn3)[C@H]12 (stereo in doubt)	80	–	–
C[C@H]1OC(=O)[C@@H]2C[C@@H]3COCC[C@H]3[C@H](/C=C/c3ccc(-c4cccc(Cl)c4Cl)cn3)[C@H]12	21	–	–
C[C@H]1OC(=O)[C@@H]2C[C@@H]3CN(C(=O)C4CC4)CC[C@H]3[C@H](/C=C/c3ccc(-c4cccc(F)c4)cn3)[C@H]12	15.5	4370	inhibition in vivo at 3 mg/kg (Cynomolgus monkey [3]): 72%; inhibition in vivo at 3 mg/kg (Cynomolgus monkey [4]): 100%
CC(=O)N1CC[C@@H]2[C@H](C[C@H]3C(=O)O[C@H](C)[C@H]3[C@H]2/C=C/c2ccc(-c3cccc(C(F)(F)F)c3)cn2)C1	550	–	–
C[C@H]1OC(=O)[C@@H]2C[C@@H]3CSCC[C@H]3[C@H](/C=C/c3ccc(-c4cccc(C(F)(F)F)c4)cn3)[C@H]12	22	–	–

SMILES	IC50 [1] [nM]	AUC(0-t) at 6 h [2] [ng·h/mL]	also measured
CCNC(=O)N1CC[C@@H]2[C@H](C[C@H]3C(=O)O[C@H](C)[C@H]3[C@H]2/C=C/c2ccc(-c3cccc(F)c3)cn2)C1	18.5	2050	inhibition in vivo at 3 mg/kg (Cynomolgus monkey [3]): 34%; inhibition in vivo at 3 mg/kg (Cynomolgus monkey [4]): 47%
CC(C)C(=O)N1CC[C@@H]2[C@H](C[C@H]3C(=O)O[C@H](C)[C@H]3[C@H]2/C=C/c2ccc(-c3cccc(C(F)(F)F)c3)cn2)C1	113	–	–
C[C@H]1OC(=O)[C@@H]2C[C@@H]3CNCC[C@H]3[C@H](/C=C/c3ccc(-c4cccc(C(F)(F)F)c4)cn3)[C@H]12	600	–	–
CCOC(=O)N1CC[C@@H]2[C@H](C[C@H]3C(=O)O[C@H](C)[C@H]3[C@H]2/C=C/c2ccc(-c3ccccn3)cn2)C1	33.5	–	inhibition in vivo at 3 mg/kg (Cynomolgus monkey [3]): 29%; inhibition in vivo at 3 mg/kg (Cynomolgus monkey [4]): 67%
CCOC(=O)N1CCC[C@H]2[C@H](/C=C/c3ccc(-c4cccc(C#N)c4)cn3)[C@@H]3[C@@H](C)OC(=O)[C@@H]3C[C@@H]21	295	–	–
CCOC(=O)N1CC[C@@H]2[C@H](C[C@H]3C(=O)O[C@H](C)[C@H]3[C@H]2/C=C/c2ccc(-c3cccc(F)c3)cn2)C1	10.5	2220	inhibition in vivo at 3 mg/kg (Cynomolgus monkey [3]): 70%; Activity (Mus musculus [8]): inactive; inhibition in vivo at 3 mg/kg (Cynomolgus monkey [4]): 100%; Cmax [9]: 990 nM; bioavailability [10]: 62%; half-life [11]: 6.2 h; Tmax [12]: 0.7 h; Activity (Mus musculus [13]): inactive; Ki [1]: 4.5 nM
C[C@H]1OC(=O)[C@@H]2C[C@@H]3CN(C(=O)OCc4ccccc4)CC[C@H]3[C@H](/C=C/c3ccc(-c4cccc(C(F)(F)F)c4)cn3)[C@H]12	25	–	–
C[C@H]1OC(=O)[C@@H]2C[C@@H]3COCC[C@H]3[C@H](/C=C/c3ccc(-c4cccc(Cl)c4)cn3)[C@H]12	19	–	–
CCOC(=O)N1CCC[C@H]2[C@H](/C=C/c3ccc(-c4cccc(F)c4)cn3)[C@@H]3[C@@H](C)OC(=O)[C@@H]3C[C@@H]21	224	–	–
CCOC(=O)N1CC[C@@H]2[C@H](C[C@H]3C(=O)O[C@H](C)[C@H]3[C@H]2/C=C/c2ccc(-c3cccc(C(F)(F)F)c3)cn2)C1	11	–	–
C[C@H]1OC(=O)[C@@H]2C[C@@H]3CS(=O)(=O)CC[C@H]3[C@H](/C=C/c3ccc(-c4cccc(C(F)(F)F)c4)cn3)[C@H]12	200	–	–
C[C@H]1OC(=O)[C@@H]2C[C@@H]3COCC[C@H]3[C@H](/C=C/c3ccc(-c4ccccc4F)cn3)[C@H]12	25	1050	bioavailability [14]: 71%; Tmax [15]: 1.7 h; half-life [16]: 8.6 h; Activity (Cynomolgus monkey [5]): Active; AUC(0-t) [17]: 3700 ng·h/mL; Cmax [18]: 610 ng/mL; inhibition in vivo at 1 mg/kg (Cynomolgus monkey [6]): 55%
CCOC(=O)N1CCC[C@H]2[C@H](/C=C/c3ccc(-c4ccccc4C)cn3)[C@@H]3[C@@H](C)OC(=O)[C@@H]3C[C@@H]21	600	–	–
CCCS(=O)(=O)N1CC[C@@H]2[C@H](C[C@H]3C(=O)O[C@H](C)[C@H]3[C@H]2/C=C/c2ccc(-c3cccc(F)c3)cn2)C1	101	–	–
C[C@H]1OC(=O)[C@@H]2C[C@@H]3COCC[C@H]3[C@H](/C=C/c3ccc(-c4ccccc4Cl)cn3)[C@H]12	13	–	–
C[C@H]1OC(=O)[C@@H]2C[C@@H]3CN(C(=O)C4CC4)CC[C@H]3[C@H](/C=C/c3ccc(-c4cccc(C(F)(F)F)c4)cn3)[C@H]12	37.5	–	–
